The full list was thinned out, with hits kept by preference.
Phagocyt inh – inhibitors of macrophage phagocytosis, primary screen, imaging, J774A.1 cells, IgG beads | J774A.1 macrophage IgG-bead phagocytosis | inhibition, % at 5 µM | 110,000 compounds, 0.07% hits;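 active = inhibition above the mean of the plate negative controls plus 5 SD, cut at about 13% in these data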;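 note: phagocytic index as fraction of beads internalized from green versus red external bead signal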
HCT116 PTEN-null – growth suppression of PTEN-null HCT116, primary screen, cell-based, CellTiter-Glo. HCT116 PTEN-null viability, 60 h; hits give low values. 140,000 compounds, 1.2% hits. viability, % at 10 µM;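 active = viability at or below a set limit, 4 SD under the median of all tested compounds, cut at about 3.7% in these data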;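 note: PTEN knockout HCT116 line with beta catenin targeted HCT116 as companion control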
HUVEC inhibit – inhibitors of HUVEC proliferation, primary screen, cell-based, 384-well; viability, % at 10 µM (by protocol); 86,000 compounds, 1.1% hits; CellTiter-Glo luminescence, 72 h; hits give low values;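 active = viability at or below 30%; inactive = viability above 30%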
bCat KO growth – primary screen for growth suppressors in beta-catenin knockout HCT116 cells (colon tumor, human). viability, % at 10 µM. HCT116 beta-catenin knockout viability, CellTiter-Glo, 60 h; hits give low values. 140,000 compounds, 1.5% hits;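 active = viability at or under a set limit, the compound median less 4 SD, cut at about 6% in these data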
H69AR inhibit – proliferation blockers of H69AR lung cancer cells, primary screen, cell-based, human, 86K library; H69AR lung tumor viability, ATP luminescence, 72 h; hits give low values; 85,000 compounds, 6% hits; AID 598, 2007; viability, % at 10 µM;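 active = viability at or below 40%; inactive = viability above 40%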;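 note: multidrug resistant small cell line overexpressing MRP-1 efflux transporter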
Fibroblast inh – antiproliferative effect on LL 47 fibroblasts – human, LL 47 cells, CellTiter-Glo luminescence, primary screen; LL 47 human lung fibroblast viability, ATP luminescence; hits give low values; viability, % at 10 µM; AID 719, 2007; 85,000 compounds, 1.1% hits;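 active = viability at or below 50% in the single dose screen; inactive = viability above 50%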;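 note: compound exposure lasted 72 h before the ATP readout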
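Material: human lung fibroblast line LL 47, low passage; Evaluation: viability percentage against median untreated-cell control; Buffer or medium: 15% FBS in IMEM; Incubation: 72 h compound exposure at 37 °C after overnight plating; Dosing: 0.1% DMSO in all compound wells; Measured by: CellTiter-Glo luminescence.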
Numbers stand for hits; 0 = inactive; - = not tested or not shown; [ ] = remark or other dose.

SMILES	Phagocyt inh	HCT116 PTEN-null	HUVEC inhibit	bCat KO growth	H69AR inhibit	Fibroblast inh
NC(=O)CSc1nc2sc3c(c2c2ncnn12)CCCC3	0	0	0	0	0	0
Cc1nc(N2CCN(Cc3nc4ccccc4[nH]3)CC2)c2oc3ccccc3c2n1	0	0	0	0	36.3	0
Cc1cc2nc(C)c(Cc3ccccc3)c(=O)n2[nH]1	0	0	0	0	0	0
CCCCNC(=O)c1cn(C)c2ccc(S(=O)(=O)N3CCOCC3)cc2c1=O	-	-	0	-	0	0
C/C(=N\NC(=O)c1ccccc1O)C1C(=O)c2ccccc2C1=O	0	0	-	4.0	-	-
CCOc1ccc(N2C(=O)/C(=C/c3cc(OC)c(OC)c(OC)c3)N(CC(=O)OC)C2=S)cc1	-	0	0	0	24.9	0
c1cc2c(cc1Nc1nc(-c3ccc4c(c3)OCO4)cs1)OCCO2	0	0	0	0	0	0
Cc1ccc(Cn2ncc3c(N4CCN(c5ccc(C)cc5)CC4)ncnc32)cc1	0	0	0	0	0	0
CC1CCN(CC(=O)N2c3ccccc3CCc3ccccc32)CC1	-	0.8	-	0.8	-	-
Cc1c(/C=N/NC(=O)CNc2ccccc2)c2ccccn2c1C(=O)c1ccccc1	0	0	-	0	-	-
COC1(OC)N=C(N)C2(C#N)C(c3ccc4c(c3)OCO4)C12C#N (centres undefined)	0	0	0	0	33	0
C=C(C)CNC(=S)NNC(=O)CCn1c2ccc(Cl)cc2c2cc(Cl)ccc21	0	3.5	-	2.7	-	-
Cc1cc(NC(=O)CSc2nc(C(C)C)nc3ccccc23)no1	0	0	0	0	14	0
Cc1cc(C)c2oc(-c3ccc(C)c(NC(=S)NC(=O)c4cccs4)c3)nc2c1	-	2.7	-	3.8	-	-
CCOC(=O)c1sc(NC(=O)Nc2cccc(Cl)c2)cc1C	0	2.4	-	3.6	-	-
Cc1ccc(Cl)cc1NC(=O)CSC(N)=O	0	0	0	0	7.6	0
COc1ccc2c(c1OC)C(=O)O[C@@H]2[C@H]1c2c(cc3c(c2OC)OCO3)CCN1C	-	0	0	0	30	0
Cc1cc(Nc2ccccc2)n(-c2nc3ccccc3[nH]2)n1	0	0	0	0	37.4	0
CSc1cccc(-n2cc(-c3ccc4c(c3)OCO4)[nH]c2=O)c1	0	0	0	0	25.1	0
CC(=O)Nc1nc(-c2ccccc2)nc(-c2ccccc2OC(C)=O)n1	0	0	0	0	24.2	-
Cc1nc2ccc(NC(=O)Cc3ccc4c(c3)OCCO4)cc2s1	0	0	-	0	-	-
Cc1ccc2c(c1)-c1c(ssc1=S)C(C)(C)N2C(=O)CSc1nncn1C	0	0	0	0	0	0
O=C(CCC1CCCC1)c1c(O)c2ccccc2oc1=O	0	0	1.8	0	0	0
Cc1ccc(OCc2nnc(SCC(=O)Nc3cccc4ccccc34)n2-c2ccccc2)cc1	-	0	0	0	18.3	4.2
Cc1cccc2sc(NNC(=O)c3ccc(S(=O)(=O)N4CCc5ccccc5C4)cc3)nc12	-	0	-	3.7	-	-
SMILES	Phagocyt inh	HCT116 PTEN-null	HUVEC inhibit	bCat KO growth	H69AR inhibit	Fibroblast inh
CCCc1ccc(-c2cc(C(=O)N/N=C/c3ccc([N+](=O)[O-])o3)c3ccccc3n2)cc1	0	0	-	0	-	-
C=C(C)CNC(=S)NNC(=O)CCn1c2cc(Cl)ccc2c2ccc(Cl)cc21	0	0	-	0	-	-
CC(=O)C1=C(C)NC(C)=C(C(C)=O)C1c1ccc(-c2ccccc2Cl)o1	0	0	0	0	0	0
COc1ccc(CCn2c(SCC(=O)Nc3cc(C)on3)nc3ccsc3c2=O)cc1OC	0	0	0	0	0	0
Cc1ccccc1C(=O)O/N=C/c1c(N2CCOCC2)n(C)c2ccccc12	23[artifact]	0	-	0	-	-
C#CC1(O)CC(C)NCC1(C)CCC#N (centres undefined)	0	0	0	0	0	0
C=CCN1C(c2ccc(OCC)cc2)=CS/C1=C(\C#N)c1nnc2n1CCCCC2	0	0	0	0	33.5	0
CC(C)Oc1ccccc1C1CC(=O)Nc2cc3c(cc21)OCO3 (centres undefined)	-	0	0	0	19.9	0
COC(=O)c1[nH]c2ccc(C)cc2c1NC(=O)NC1CCCCC1	0	0	0	5.2	0	0
CCOC(=O)c1[nH]c2ccc(F)cc2c1NC(=O)CN1CCN(C/C=C/c2ccccc2)CC1	0	0	2.6	0	3.6	14
O=C1CCCCCN1Sc1ccccc1	0	0	0	0	3.0	0
COc1cc(/C=N/NC(=O)Cn2nc([N+](=O)[O-])cc2C)cc(Br)c1OCc1ccccc1	-	0	0	0	0	0
Cc1nnc(NC(=O)CSc2nc(C(C)C)nc3ccccc23)s1	0	0	-	0	-	-
O=C1Nc2ccccc2/C1=C\c1cccn1-c1ccc(OC(F)(F)F)cc1	0	0	-	0	-	-
Cc1cccc(NC(=O)c2sc3nc4c(c(-c5cccs5)c3c2N)CN(C)CC4)c1	0	0	14.9	0	0	0
Cc1cc2cc(C(c3nnnn3CC3CCCO3)N3CCCc4ccccc43)c(=O)[nH]c2cc1C (centres undefined)	0	0	0	0	0	0
Cc1ccc(C(=O)CC2(O)C(=O)N(C)c3ccc(Br)cc32)c(C)c1 (centres undefined)	0	0	0	0	36	0
COc1ccc(N(CC(=O)NC(C)C)S(=O)(=O)c2ccc(NC(C)=O)cc2)cc1	0	0	-	0	-	-
COC(=O)c1ccc2c(c1)N(Cc1nc(-c3cccc(Cl)c3)oc1C)C(=O)C1CCCN21 (centres undefined)	-	-	0	-	0	0
COc1ccc2nc(NC(=O)C3CCCN(S(=O)(=O)c4c(C)noc4C)C3)sc2c1 (centres undefined)	0	0	0	0	35.1	0
C=CCn1c(C)cc(C(=O)CSc2nnc(NCc3ccccc3)s2)c1C	-	0	0	0	24.6	0
O=C(c1c(O)c2ccccc2oc1=O)C1CCCCC1	0	0	0	0	0	0
CC(C)CCNC(=O)NC(=O)COC(=O)C1CCN(S(=O)(=O)c2ccccc2F)CC1	0	0	-	0	-	-
COc1ccccc1NS(=O)(=O)c1cccc(C(=O)N/N=C2\CC(=O)CC(C)(C)C2)c1	0	0	-	0	-	-
CCOc1ccc(OCC)c(Nc2cc(C)nc3ncnn23)c1	0	0	0	0	0	0
SMILES	Phagocyt inh	HCT116 PTEN-null	HUVEC inhibit	bCat KO growth	H69AR inhibit	Fibroblast inh
O=C1NC(Nc2nccs2)(C(F)(F)F)C(=O)N1CCc1ccccc1 (centres undefined)	0	0	0	0	-	0
CCOC(=O)c1c(C)c(C(=O)N(C)C2CCCCC2)c(C)n1C	0	0	0	0	0	0
COC1=NS(=O)(=O)c2ccccc21	0	0	-	0	-	-
COCCn1nnnc1C(c1cc2cc(OC)ccc2[nH]c1=O)N1CCC(Cc2ccccc2)CC1 (centres undefined)	-	2.7	0	3.0	3.8	0
Cc1cc(C)n(-c2nc(NC(C)C)nc(NC(C)C)n2)n1	-	0	-	0	-	-
O=C(CSc1nnc2c3ccccc3c3ccccc3c2n1)Nc1ccccc1F	0	1.9	-	2.2	-	-

Source: PubChem
